For one test, the target named is T1, CIB1 (Homo sapiens, UniProt Q99828).
T1 sequence (Q99828 1-191): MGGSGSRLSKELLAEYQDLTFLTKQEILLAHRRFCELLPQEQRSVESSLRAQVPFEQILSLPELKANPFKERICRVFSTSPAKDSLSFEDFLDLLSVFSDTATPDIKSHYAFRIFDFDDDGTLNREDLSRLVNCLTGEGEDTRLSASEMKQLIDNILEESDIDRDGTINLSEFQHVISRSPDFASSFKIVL
As to the kind of experiment: Isothermal titration calorimetry. The class given is binding. A digest of the protocol:
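Recombinant CIB1 from E. coli BL21(DE3), His tag removed by TEV, dialyzed into 50 mM HEPES pH 7.4, 150 mM NaCl, 0.1 mM CaCl₂ unless otherwise noted, at 100 µM in cell. Peptides (0.8–1 mM, same buffer) injected as 10 µL every 300 s at 15 °C or 26 °C. Dilution heats taken from post-saturation injections; one-site fit; TΔS and ΔG calculated.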
A general note: ITC needs no label: the signal is the heat of the interaction.

The target in test [1] is Human wild type CIB1 (calcium and integrin binding protein 1) (human) (UniProt Q99828). As to the kind of experiment: ITC.
Test [2] concerns the target T2, Human wild type CIB1 (calcium and integrin binding protein 1) (human, UniProt Q99828 1-191).
T2 sequence (looked up): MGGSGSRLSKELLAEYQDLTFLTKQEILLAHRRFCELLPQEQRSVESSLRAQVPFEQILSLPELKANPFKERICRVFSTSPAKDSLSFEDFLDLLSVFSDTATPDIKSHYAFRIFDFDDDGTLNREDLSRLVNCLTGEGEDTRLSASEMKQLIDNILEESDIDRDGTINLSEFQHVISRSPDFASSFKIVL
As to the kind of experiment: ITC.

The target in test [3] is T2, Human wild type CIB1 (calcium and …). The test is described as follows: pull-down.
[4] abbreviates: ITC buffer without any NaCl, calculated value.

What is called Kd is the equilibrium constant for the complex coming apart. As a reminder, the stoichiometry N is the number of molecules, sites or subunits per partner or assembly.

In the case of “αIIb: synthetic cytoplasmic tail (CT) peptide of integrin αIIb; sequence in Table S1”, the TΔS was 4.09 kcal/mol in the test with CIB1 (ITC buffer with 150 mM NaCl, calculated from ΔG = ΔH − TΔS) and -0.574 kcal/mol in the test with CIB1 (setting [4]). Further, the ΔG in the test with CIB1 (ITC buffer with 150 mM NaCl, calculated from ΔG = −RT ln Ka) was -7.98 kcal/mol; in the test with CIB1 (setting [4]), -7.58 kcal/mol.
Consider “integrin α4 cytoplasmic tail (CT) peptide”, for which the dH in test [1] was 7.82 kcal/mol.

B1: integrin αL cytoplasmic tail (CT) peptide (peptide)
chain: IFIVLYKVGFFKRNLKEKMEAGRGVPNGIPAEDSEQLASGQEAGDPGCLKPLHEKDSESGGGKD
B1: in test [2], the equilibrium dissociation constant (Kd) is 3.2 µM, the dH was determined as 1.96 kcal/mol and the “stoichiometry N” value worked out at 1.1.
On to LIYILYKLGFFKRSLPYGTAMEKAQLKPPATSDA [integrin α5 cytoplasmic tail (CT) peptide], for which, in test [2], the Kd came out at 6.9 µM, the dH was found to be 5.11 kcal/mol and the “stoichiometry N” value amounted to 0.9.
The matching figures for LVFVMYRMGFFKRVRPPQEEQEREQLQPHENGEGNSET [integrin αV cytoplasmic tail (CT) peptide, wild type]: 4.3 µM, 1.74 kcal/mol and 0.9.
As to LVFVMYRMGFFKRVRPPQEEQEREQLQPHENGEGNSET (domain or fragment, human, UniProt P06756 1011-1048, looked up) [MBP-αV cytoplasmic tail fusion protein], the binding result in test [3] is recorded as “binds”.
Regarding LVLAMWKVGFFKRNRPPLEEDDEEGE (domain or fragment, human, UniProt P08514 1014-1039, looked up) [MBP-αIIb cytoplasmic tail fusion protein], in test [3], the binding result is given as “binds”.
In the case of IILLLWKCGFFKRARTRALYEAKRQKAEMKSQPSETERLTDDY [integrin α3 cytoplasmic tail (CT) peptide], in test [2], the Kd stood at 5.1 µM, the dH was found to be 1 kcal/mol and the “stoichiometry N” value was 1.

The record behind these values is article PMC4104500 (Biochemistry, 2013).
